Data from ChEMBL document CHEMBL3286203, “Reactive oxygen species (ROS) inducible DNA cross-linking agents and their effect on cancer cells and normal lymphocytes” (J Med Chem, 2014).
Calls of active or inactive are those of the source. The rule behind the calls is not given here.

Assays:
[1] = Induction of [32P]-labeled 49-mer oligonucleotide duplex DNA 12 interstrand cross-linking (unknown origin) at purine nucleotide site using compound radiolabeled at 3' of 12a in phosphate buffer at pH 7 at 90 degC after 30 mins by PAGE
[2] = Induction of [32P]-labeled 49-mer oligonucleotide duplex DNA 12 interstrand cross-linking (unknown origin) at purine nucleotide site using compound radiolabeled at 5' of 12a in phosphate buffer at pH 7 at 90 degC after 30 mins by PAGE
Method in brief: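 Cross-linked duplex, with strand 12a 32P-labelled at the 5′ end, heated at 90 °C either in phosphate buffer pH 7.0 or in 1.0 M piperidine. Cleavage sites were assigned by denaturing PAGE against G + A sequencing and Fe·EDTA markers.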

[3] = Induction of [32P]-labeled 49-mer oligonucleotide duplex DNA 12 interstrand cross-linking (unknown origin) at purine nucleotide site using compound radiolabeled at 5' of 12b at 90 deg C after 30 mins by PAGE in presence of piperidine
[4] = Induction of [32P]-labeled 49-mer oligonucleotide duplex DNA 12 interstrand cross-linking (unknown origin) at purine nucleotide site using compound radiolabeled at 3' of 12a at 90 deg C after 30 mins by PAGE in presence of piperidine
[5] = Cytotoxicity against human UO31 cells after 48 hrs by SRB assay; assay type: functional; settings: UO-31, 48 h
Method in brief: (§1)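 GI50 from the NCI-60 DTP human tumour line screen. Lines grown in RPMI 1640 with 5% fetal bovine serum and 2 mM L-glutamine, plated at 5000–40 000 cells/well according to doubling time. Incubated 48 h at 37 °C, 5% CO2.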

SR = experiment: Cytotoxicity against human SR cells after 48 hrs by SRB assay; assay type: functional; method in brief: as §1
LOX IMVI = experiment: Cytotoxicity against human LOXIMVI cells after 48 hrs by SRB assay; assay type: functional
Method in brief: (§2)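 GI50 was determined in the NCI Developmental Therapeutics Program in vitro 60-line cancer screen. Tumour lines were maintained in RPMI 1640 containing 5% FBS and 2 mM L-glutamine. Cells were inoculated at 5000–40 000 cells/well according to each line's doubling time before drug exposure.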

HT-29 = experiment: Cytotoxicity against human HT-29 cells after 48 hrs by SRB assay; assay type: functional; settings: HT-29, 48 h; method in brief: as §2
NCI-H226 = experiment: Cytotoxicity against human NCI-H226 cells after 48 hrs by SRB assay; assay type: functional; settings: NCI-H226, 48 h
Method in brief: (§3)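 GI50 from the NCI Developmental Therapeutics Program in vitro human tumor cell screen. Cell lines were maintained in RPMI 1640 with 5% fetal bovine serum and 2 mM L-glutamine. They were seeded at 5000–40 000 cells/well, depending on each line's doubling time, then exposed to drug for 48 h at 37 °C, 5% CO2.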

[6] = Cytotoxicity against human UACC257 cells after 48 hrs by SRB assay; assay type: functional; settings: UACC-257, 48 h; method in brief: as §1
SN12C = experiment: Cytotoxicity against human SN12C cells after 48 hrs by SRB assay; assay type: functional; method in brief: as §3
MDA-MB-231 = experiment: Cytotoxicity against human MDA-MB-231 cells after 48 hrs by SRB assay; assay type: functional; settings: MDA-MB-231, 48 h; method in brief: as §3
BT-549 = experiment: Cytotoxicity against human BT549 cells after 48 hrs by SRB assay; assay type: functional; settings: BT-549, 48 h; method in brief: as §2
[7] = Cytotoxicity against human NCI-ADR-RES cells after 48 hrs by SRB assay; assay type: functional; method in brief: as §3
[8] = Cytotoxicity against human HCT15 cells after 48 hrs by SRB assay; assay type: functional; settings: HCT-15, 48 h; method in brief: as §2
A498 = experiment: Cytotoxicity against human A498 cells after 48 hrs by SRB assay; assay type: functional; settings: A498, 48 h; method in brief: as §2
Malme-3M = experiment: Cytotoxicity against human MALME-3M cells after 48 hrs by SRB assay; assay type: functional; method in brief: as §2
SK-OV-3 = experiment: Cytotoxicity against human SKOV3 cells after 48 hrs by SRB assay; assay type: functional; settings: SK-OV-3, 48 h; method in brief: as §3
NCI-H23 = experiment: Cytotoxicity against human NCI-H23 cells after 48 hrs by SRB assay; assay type: functional; settings: NCI-H23, 48 h; method in brief: as §3
COLO 205 = experiment: Cytotoxicity against human COLO205 cells after 48 hrs by SRB assay; assay type: functional; settings: COLO 205, 48 h; method in brief: as §2
HL-60(TB) = experiment: Cytotoxicity against human HL-60(TB) cells after 48 hrs by SRB assay; assay type: functional; settings: HL-60, 48 h; method in brief: as §2
TK-10 = experiment: Cytotoxicity against human TK10 cells after 48 hrs by SRB assay; assay type: functional; settings: TK-10, 48 h; method in brief: as §1
HOP-92 = experiment: Cytotoxicity against human HOP92 cells after 48 hrs by SRB assay; assay type: functional; settings: HOP-92, 48 h; method in brief: as §2
T47D = experiment: Cytotoxicity against human T47D cells after 48 hrs by SRB assay; assay type: functional; method in brief: as §1
ACHN = experiment: Cytotoxicity against human ACHN cells after 48 hrs by SRB assay; assay type: functional; method in brief: as §2
RXF 393 = experiment: Cytotoxicity against human RXF393 cells after 48 hrs by SRB assay; assay type: functional; settings: RXF 393, 48 h; method in brief: as §3
HOP-62 = experiment: Cytotoxicity against human HOP62 cells after 48 hrs by SRB assay; assay type: functional; settings: HOP-62, 48 h; method in brief: as §2
SNB-75 = experiment: Cytotoxicity against human SNB75 cells after 48 hrs by SRB assay; assay type: functional; settings: SNB-75, 48 h; method in brief: as §1
NCI-H322M = experiment: Cytotoxicity against human NCI-H322M cells after 48 hrs by SRB assay; assay type: functional; method in brief: as §3
[9] = Cytotoxicity against human Hs578T cells after 48 hrs by SRB assay; assay type: functional; settings: Hs-578T; method in brief: as §2
MDA-MB-435 = experiment: Cytotoxicity against human MDA-MB-435 cells after 48 hrs by SRB assay; assay type: functional; settings: MDA-MB-435, 48 h; method in brief: as §3
[10] = Cytotoxicity against human OVCAR3 cells after 48 hrs by SRB assay; assay type: functional; settings: OVCAR-3, 48 h; method in brief: as §3
MCF7 = experiment: Cytotoxicity against human MCF7 cells after 48 hrs by SRB assay; assay type: functional; settings: MCF7, 48 h; method in brief: as §2
A549 = experiment: Cytotoxicity against human A549 cells after 48 hrs by SRB assay; assay type: functional; settings: A549, 48 h; method in brief: as §2
CCRF-CEM = experiment: Cytotoxicity against human CCRF-CEM cells after 48 hrs by SRB assay; assay type: functional; method in brief: as §2
[11] = Cytotoxicity against human EKVX cells after 48 hrs by SRB assay; assay type: functional; method in brief: as §2
NCI-H522 = experiment: Cytotoxicity against human NCI-H522 cells after 48 hrs by SRB assay; assay type: functional; settings: NCI-H522, 48 h; method in brief: as §3
HCT-116 = experiment: Cytotoxicity against human HCT116 cells after 48 hrs by SRB assay; assay type: functional; settings: HCT-116, 48 h; method in brief: as §2
KM12 = experiment: Cytotoxicity against human KM12 cells after 48 hrs by SRB assay; assay type: functional; settings: KM12, 48 h; method in brief: as §2
M14 = experiment: Cytotoxicity against human M14 cells after 48 hrs by SRB assay; assay type: functional; settings: M14, 48 h; method in brief: as §2

SMILES | Activity [1] | Activity [2] | Activity [3] | Activity [4] | GI50 [5] [µM] | GI50 (SR) [µM] | GI50 (LOX IMVI) [µM] | GI50 (HT-29) [µM] | GI50 (NCI-H226) [µM] | GI50 [6] [µM] | GI50 (SN12C) [µM] | GI50 (MDA-MB-231) [µM] | GI50 (BT-549) [µM] | GI50 [7] [µM] | GI50 [8] [µM] | GI50 (A498) [µM] | GI50 (Malme-3M) [µM] | GI50 (SK-OV-3) [µM] | GI50 (NCI-H23) [µM] | GI50 (COLO 205) [µM] | other results
CC1(C)OB(c2ccc(N(CCBr)CCBr)cc2)OC1(C)C | Active | Active | Active | Active |  |  |  |  |  |  |  |  |  |  |  |  |  |  |  |  | 
CC1(C)OB(c2ccc(N(CCBr)CCOS(C)(=O)=O)cc2)OC1(C)C | Active | Active | Active | Active |  |  |  |  |  |  |  |  |  |  |  |  |  |  |  |  | 
CC1(C)OB(c2ccc(N(CCCl)CCBr)cc2)OC1(C)C | Active | Active | Active | Active | 6.51 | 0.66 | 6.6 | 18.8 | 11.9 | 13.4 | 4.45 | 22.8 | 12.1 | 6.69 | 17.1 | 5.87 | 18.4 | 9.25 | 5.38 | 11.4 | GI50 (HL-60(TB)): 5.11 µM; GI50 (TK-10): 22.6 µM; GI50 (HOP-92): 12.8 µM; GI50 (T47D): 12 µM; GI50 (ACHN): 3.4 µM; GI50 (RXF 393): 10.4 µM; GI50 (HOP-62): 10.9 µM; GI50 (SNB-75): 10.7 µM; GI50 (NCI-H322M): 32.5 µM; GI50 [9]: 27.4 µM; GI50 (MDA-MB-435): 16.5 µM; GI50 [10]: 15 µM; GI50 (MCF7): 5.03 µM; GI50 (A549): 4.88 µM; GI50 (CCRF-CEM): 5.03 µM; GI50 [11]: 22.5 µM; GI50 (NCI-H522): 11.7 µM; GI50 (HCT-116): 13.9 µM; GI50 (KM12): 31.3 µM; GI50 (M14): 7.86 µM
CC1(C)OB(c2ccc(N(CCCl)CCCl)cc2)OC1(C)C | Active | Active | Active | Active | 5.78 | 0.63 | 5.17 | 13.8 | 12.9 | 11.6 | 4.11 | 16.5 | 10.5 | 5.33 | 13.2 | 2.81 | 17.5 | 8.03 | 4.57 | 11.6 | GI50 (HL-60(TB)): 4.66 µM; GI50 (TK-10): 16.7 µM; GI50 (HOP-92): 9.24 µM; GI50 (T47D): 10.7 µM; GI50 (ACHN): 3.64 µM; GI50 (RXF 393): 10.3 µM; GI50 (HOP-62): 10.9 µM; GI50 (SNB-75): 7.98 µM; GI50 (NCI-H322M): 14.7 µM; GI50 [9]: 26.2 µM; GI50 (MDA-MB-435): 14.2 µM; GI50 [10]: 14.6 µM; GI50 (MCF7): 4.12 µM; GI50 (A549): 2.69 µM; GI50 (CCRF-CEM): 3.34 µM; GI50 [11]: 18.6 µM; GI50 (NCI-H522): 6.59 µM; GI50 (HCT-116): 11.6 µM; GI50 (KM12): 14.9 µM; GI50 (M14): 5.1 µM
CC1(C)OB(c2ccc(N(CCCl)CCOS(C)(=O)=O)cc2)OC1(C)C | Active | Active | Active | Active | 6.18 | 0.63 | 4.72 | 14.6 | 10.4 | 13 | 4.4 | 22.1 | 12 | 6.52 | 13.5 | 8.59 | 14 | 8.96 | 4.7 | 11 | GI50 (HL-60(TB)): 3.88 µM; GI50 (TK-10): 18 µM; GI50 (HOP-92): 11.5 µM; GI50 (T47D): 8.49 µM; GI50 (ACHN): 3.03 µM; GI50 (RXF 393): 5.71 µM; GI50 (HOP-62): 8.85 µM; GI50 (SNB-75): 5.85 µM; GI50 (NCI-H322M): 28.2 µM; GI50 [9]: 24.1 µM; GI50 (MDA-MB-435): 15.3 µM; GI50 [10]: 13.4 µM; GI50 (MCF7): 4.44 µM; GI50 (A549): 4.98 µM; GI50 (CCRF-CEM): 4.01 µM; GI50 [11]: 24.5 µM; GI50 (NCI-H522): 5.99 µM; GI50 (HCT-116): 11.1 µM; GI50 (KM12): 25.8 µM; GI50 (M14): 5.68 µM
